Key:
[1] = biological target: T1, 5-hydroxytryptamine receptor 2A (Rattus norvegicus, UniProt P14842); experiment: Displacement of [125I]DOI from 5HT2A receptor in rat cerebral cortex; assay type: tissue-based
Summary of the method: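 Competition binding against the agonist radioligand [125I]DOI at rat brain (cerebral cortex) 5-HT2A receptors. Values are means of at least three experiments.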

[2] = biological target: 5-hydroxytryptamine receptor 2A (Rattus norvegicus) (UniProt P14842); experiment: (§1) Agonist activity at 5HT2A receptor in rat A7r5 cells assessed as intracellular calcium mobilization relative to 5HT; assay type: functional, cell-based
Chain of 5-hydroxytryptamine receptor 2A (Rattus norvegicus) (P14842 whole entry): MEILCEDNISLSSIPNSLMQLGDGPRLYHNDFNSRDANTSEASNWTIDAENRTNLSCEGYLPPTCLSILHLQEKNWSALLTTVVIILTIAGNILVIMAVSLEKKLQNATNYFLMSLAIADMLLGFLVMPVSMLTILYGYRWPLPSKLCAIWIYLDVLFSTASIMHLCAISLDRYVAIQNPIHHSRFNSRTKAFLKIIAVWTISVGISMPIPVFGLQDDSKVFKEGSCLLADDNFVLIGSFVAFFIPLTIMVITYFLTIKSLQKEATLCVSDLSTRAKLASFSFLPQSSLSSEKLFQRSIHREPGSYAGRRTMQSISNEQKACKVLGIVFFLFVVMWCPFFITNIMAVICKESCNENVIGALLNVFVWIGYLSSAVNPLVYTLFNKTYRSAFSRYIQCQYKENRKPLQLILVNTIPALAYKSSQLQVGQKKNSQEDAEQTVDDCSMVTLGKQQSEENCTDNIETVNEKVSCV
Summary of the method: (§2)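 Native 5-HT2 receptors in rat vascular smooth muscle A7r5 cells; receptor-mediated intracellular Ca2+ mobilization read on FLIPR. Emax expressed relative to the 5-HT response. Values are means of at least three experiments.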

[3] = biological target: T1, 5-hydroxytryptamine receptor 2A; experiment: as §1; assay type: functional, cell-based; summary of the method: as §2
[4] = biological target: 5-hydroxytryptamine receptor 2A (Rattus norvegicus) (UniProt P14842); experiment: Agonist activity at 5HT2A receptor in rat A7r5 cells assessed as intracellular calcium mobilization; assay type: functional, cell-based; summary of the method: as §2
[5] = biological target: 5-hydroxytryptamine receptor 2B (Rattus norvegicus, UniProt P30994); experiment: Agonist activity at 5HT2B receptor in rat stomach fundus assessed as […] relative to 5HT; assay type: functional
Chain of 5-hydroxytryptamine receptor 2B (P30994 whole entry): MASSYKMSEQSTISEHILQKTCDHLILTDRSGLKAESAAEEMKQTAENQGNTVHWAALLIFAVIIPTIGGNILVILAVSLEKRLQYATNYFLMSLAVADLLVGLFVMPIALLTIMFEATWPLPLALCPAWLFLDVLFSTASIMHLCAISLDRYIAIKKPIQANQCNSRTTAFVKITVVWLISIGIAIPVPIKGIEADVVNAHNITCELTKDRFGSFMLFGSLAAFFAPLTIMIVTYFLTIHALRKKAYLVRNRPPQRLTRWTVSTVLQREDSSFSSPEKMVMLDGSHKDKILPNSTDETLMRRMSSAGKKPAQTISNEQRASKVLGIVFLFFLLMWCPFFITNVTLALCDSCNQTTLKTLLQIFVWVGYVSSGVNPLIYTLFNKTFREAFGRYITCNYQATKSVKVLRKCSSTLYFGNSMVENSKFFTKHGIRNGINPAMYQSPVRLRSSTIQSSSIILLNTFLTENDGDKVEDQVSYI
Summary of the method: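 Functional 5-HT2B response measured in isolated rat stomach fundus tissue, run by a contract lab. Emax given relative to 5-HT. Means of at least three experiments.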

[6] = biological target: T2, 5-hydroxytryptamine receptor 2C (Rattus norvegicus, UniProt P08909); experiment: Agonist activity at 5HT2C receptor expressed in […] cells assessed as intracellular calcium mobilization relative to 5HT
T2 sequence (P08909 whole entry): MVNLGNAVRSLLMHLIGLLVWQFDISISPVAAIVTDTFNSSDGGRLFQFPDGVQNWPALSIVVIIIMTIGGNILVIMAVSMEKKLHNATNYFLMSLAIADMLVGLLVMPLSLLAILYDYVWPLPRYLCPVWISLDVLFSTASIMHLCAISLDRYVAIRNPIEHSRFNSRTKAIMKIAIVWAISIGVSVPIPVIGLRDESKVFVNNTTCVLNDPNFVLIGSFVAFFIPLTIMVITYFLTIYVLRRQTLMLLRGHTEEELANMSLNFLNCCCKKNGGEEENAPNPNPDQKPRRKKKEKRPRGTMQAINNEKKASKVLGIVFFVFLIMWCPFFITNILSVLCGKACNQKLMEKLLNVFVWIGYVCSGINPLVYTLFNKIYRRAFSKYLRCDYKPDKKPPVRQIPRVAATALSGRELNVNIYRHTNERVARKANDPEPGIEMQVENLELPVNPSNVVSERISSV

[7] = biological target: T3, 5-hydroxytryptamine receptor 2C (Rattus norvegicus) (UniProt P08909); experiment: Agonist activity at 5HT2C receptor expressed in […] cells assessed as intracellular calcium mobilization; assay type: functional, cell-based
T3 sequence (whole entry): T2 sequence (P08909 whole entry)
Summary of the method: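 SR3T3 cells expressing recombinant rat 5-HT2C receptor; intracellular Ca2+ mobilization measured on FLIPR, as for the A7r5 assay. Emax taken relative to 5-HT. Values are means of at least three experiments.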

Cynomolgus monkey = experiment: Reduction of intra ocular pressure in cynomolgus monkey at 300 ug; assay type: functional, organism-based, Macaca fascicularis, Eye; parameters: Activity: scale not given: the % may be the effect or the level left

T1 sequence (P14842 whole entry): as the sequence (P14842 whole entry) above

Compound	IC50 [1]	Emax [2]	EC50 [3]	Emax [4]	EC50 [5]	EC50 [6]	Emax [7]	Activity (Cynomolgus monkey)	EC50 (Cynomolgus monkey; Macaca fascicularis, Eye)
Cc1noc(-c2c3c(c(C[C@@H](C)N)c4c2OCC4)OCC3)n1	910 nM	27%	8190 nM	–	–	–	–	–	–
COC(=O)c1c2c(c(C[C@@H](C)N)c3c1OCC3)OCC2	14 nM	48%	880 nM	–	–	–	–	–	–
C[C@@H](N)Cc1c2c(c(CC(=O)O)c3c1OCC3)OCC2	104 nM	45%	4970 nM	–	–	–	–	–	–
COC(=O)CCc1c2c(c(C[C@@H](C)N)c3c1OCC3)OCC2	0.86 nM	40%	26 nM	–	–	–	–	–	–
C[C@@H](N)[C@@H](O)c1c2c(c(Br)c3c1OCC3)OCC2 (racemic)	2.6 nM	56%	87.8 nM	–	–	–	–	–	–
COCc1c2ccoc2c(C[C@@H](C)N)c2ccoc12	0.11 nM	72%	3.6 nM	–	–	–	–	–	–
Cc1noc(Cc2c3c(c(C[C@@H](C)N)c4c2OCC4)OCC3)n1	1.6 nM	–	49.2 nM	33%	130 nM	689 nM	69%	–	–
Cc1noc(CCc2c3c(c(C[C@@H](C)N)c4c2OCC4)OCC3)n1	1 nM	7%	> 10000 nM	–	–	–	–	–	–
C[C@@H](N)[C@H](O)c1c2c(c(Br)c3c1OCC3)OCC2	0.7 nM	–	32.7 nM	96%	6.2 nM	39 nM	100%	24%	–
COCc1c2c(c(C[C@@H](C)N)c3c1OCC3)OCC2	0.28 nM	–	12 nM	54%	–	12.6 nM	99%	36.8%	–
C[C@@H](N)Cc1c2c(c(CCC(=O)O)c3c1OCC3)OCC2	4700 nM	15%	> 1000 nM	–	–	–	–	–	–
Cc1noc(Cc2c3ccoc3c(C[C@@H](C)N)c3ccoc23)n1	0.38 nM	–	16.9 nM	60%	23 nM	82 nM	95%	27%	–
COc1cc(C[C@@H](C)N)c(OC)cc1I	0.46 nM	33%	17.8 nM	33%	–	–	–	–	2.72 nM
C[C@@H](N)Cc1c2c(c(CO)c3c1OCC3)OCC2	1 nM	43%	175 nM	–	–	–	–	–	–
CC(N)Cc1c2c(c(Br)c3c1OCC3)OCC2 (stereo not given)	0.3 nM	47%	13 nM	–	–	–	–	–	–
C[C@@H](N)Cc1c2ccoc2c(CO)c2ccoc12	0.31 nM	38%	33 nM	–	–	–	–	–	–
COCCOCc1c2c(c(C[C@@H](C)N)c3c1OCC3)OCC2	0.88 nM	–	71 nM	50%	5.8 nM	8.6 nM	93%	–	–

Reference: ChEMBL document CHEMBL1147985, “Novel benzodifuran analogs as potent 5-HT2A receptor agonists with ocular hypotensive activity” (Bioorg Med Chem Lett, 2007)
